# MC4R antagonist = blocks human MC4R cAMP signaling | AID 540295 | actives 0.48% (n = 360,000) | P32245 | MC4R-expressing cells, MTII-stimulated cAMP, LANCE TR-FRET | inhibition, % at 6.5 µM;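 active = inhibition above its plate's cutoff, the mean of tested wells on that plate plus 3 SD, cut at about 29% in these data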;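 note: 0% = Melanotan II alone and 100% = Melanotan II plus saturating MCL0020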
# Target sequence (P32245 whole entry, looked up): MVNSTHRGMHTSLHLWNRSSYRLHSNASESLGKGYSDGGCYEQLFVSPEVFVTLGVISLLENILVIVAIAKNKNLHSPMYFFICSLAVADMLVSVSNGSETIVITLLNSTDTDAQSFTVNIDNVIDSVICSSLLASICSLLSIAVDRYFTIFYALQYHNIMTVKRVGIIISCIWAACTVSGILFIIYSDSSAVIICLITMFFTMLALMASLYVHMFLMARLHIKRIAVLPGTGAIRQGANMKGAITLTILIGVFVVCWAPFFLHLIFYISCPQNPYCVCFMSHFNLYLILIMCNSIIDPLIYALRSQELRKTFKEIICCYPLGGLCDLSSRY
#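 Test system: U2OS cells stably expressing human melanocortin 4 receptor (MC4R); also added: Melanotan II challenge; compound: 6.5 µM single dose; timing: 30-min compound preincubation, 1-h Melanotan II challenge, 1-h detection, room temperature; signal: Eu-cAMP/anti-cAMP TR-FRET, emission 671 nm; repeats: one well per compound, no replicates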
# HTR5A ag ctr = activates human HTR5A in OPRM1-OPRD1 agonist counter-screen. HTR5A agonist assay, luminescence, cell-based. P47898. activation, % at 9.3 µM. actives 0.61% (n = 340,000); in the data active = activation mostly above about 9.5%, no sharp cut-off; inactive = mostly below about 7.6%;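 note: 0% = cells with vehicle only and 100% = reference agonist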
# MOR-DOR ag = agonists of human mu-delta opioid receptor heterodimerization | activation, % at 9.3 µM | AID 504326 | cells, OPRM1-OPRD1 heterodimerization, luminescence | actives 0.3% (n = 340,000) | P35372+P41143; in the data active = activation above about 18%;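 note: 0% = vehicle-treated cells and 100% = reference agonist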
# HTR5A inv ctr = counter-screen for OPRM1-OPRD1 inverse agonists: human HTR5A inverse agonism; P47898; HTR5A cell line, luminescence; inhibition, % at 9.3 µM; actives 0.083% (n = 340,000); in the data active = inhibition mostly above about 23%, no sharp cut-off; inactive = mostly below about 18%;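 note: 0% = cells with DMSO and 100% = no-cell wells with DMSO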
# OPRM1-OPRD1 inv = inverse agonist of human OPRM1-OPRD1 heterodimerization | cell-based MOR-DOR heterodimer luminescence, inverse agonism | actives 0.21% (n = 340,000) | inhibition, % at 9.3 µM | P35372+P41143; in the data active = inhibition above about 22%, passing the limit was not always enough;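 note: 0% = cells with DMSO and 100% = wells without cells with DMSO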
# MC4R barr agon = activates human MC4R beta-arrestin recruitment | U2OS MC4R beta-arrestin complementation, luminescence; percent of melanotan II response, DMSO zero | activation, % at 8.9 µM | actives 0.98% (n = 360,000) | AID 540308;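 active = activation above a per-plate cutoff, the mean activation of sample wells on that plate plus 3 SD, cut at about 8% in these data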
# OPRM1-D1 inv cf = OPRM1-OPRD1 heterodimer inverse agonism, confirmation | shares compounds with OPRM1-OPRD1 inv | cells expressing OPRM1/OPRD1 heterodimer, luminescence | inhibition, % at 9.3 µM | actives 20% (n = 580) | AID 504900; in the data active = inhibition above about 32%;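 note: 0% = cells with DMSO and 100% = wells lacking cells with DMSO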
# HTR5A inv ctr2 = HTR5A inverse agonism, opioid heterodimer counter-screen; inhibition, % at 9.3 µM; 580 tested, under 10 active; HTR5A-expressing cells, luminescence; shares compounds with OPRM1-OPRD1 inv; call rule not given here;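 note: 0% = cells with DMSO and 100% = no-cell wells with DMSO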
# An asterisk follows results filed as active; i = inactive; / = no result shown. Sampled rows, rich in hits. Any-hit rate of the full collection: about 2.4%.
SMILES,MC4R antagonist,HTR5A ag ctr,MOR-DOR ag,HTR5A inv ctr,OPRM1-OPRD1 inv,MC4R barr agon,OPRM1-D1 inv cf,HTR5A inv ctr2
Cc1[nH]nc(SCC(=O)NC2CCCCC2)c1[N+](=O)[O-],-0.6,0.1,-3.6,3.5,18.4,-2.0,/,/
O=C(NCC1CCCO1)c1cccc(S(=O)(=O)N(Cc2ccccc2)c2ccccc2)c1 (stereo not drawn),6.8,-1.0,-0.1,2.4,0.3,0.1,/,/
CC(=O)Nc1ccc(NC(=O)CCC(=O)OCC(=O)c2cccc([N+](=O)[O-])c2)cc1,2.0,-11.9,-10.9,29.6,71.2*,-0.3,-12.0,-18.1
CC(=O)Nc1ccc(NC(=O)C(=O)NCC(c2ccco2)N2CCc3ccccc32)cc1 (stereo not drawn),0.9,10.7,4.3,-26.7,-23.4,1.7,/,/
COC(=O)[C@]1(Cc2ccccc2)N[C@H](CN(C)C(=O)c2ccc(F)cc2)[C@@H]2C(=O)N(C)C(=O)[C@@H]21,2.4,-1.8,-1.9,6.8,8.7,-0.5,/,/
COc1ccc(NC(=O)Cn2nnc(C(=O)NCc3ccc4c(c3)OCO4)c2N)cc1,-2.0,-0.7,-2.5,-20.2,15.6,3.1,/,/
CCC(=O)N1CCN(c2ccc(NC(=O)c3ccccc3)cc2)CC1,0.5,-3.5,-0.2,9.0,1.1,-1.0,/,/
COc1cc(/C=C/C(=O)OCC(=O)c2ccc(S(=O)(=O)N3CCCCC3)cc2)cc(OC)c1OC,5.5,6.4,-3.8,-15.1,18.3,1.6,/,/
Cc1ccc(C(=O)NCC(=O)OCC(=O)c2ccc(C)c([N+](=O)[O-])c2)cc1,13.6,-2.6,-9.9,7.4,51.0*,-1.2,42.4*,19.2
O=C1C(=O)N(CCN2CCCCC2)c2ccccc21,-1.4,-4.9,-12.6,25.1,71.9*,-1.0,73.6*,4.5
O=C(Cc1ccccc1)NCC(=O)OCC(=O)c1ccc(Cl)c([N+](=O)[O-])c1,10.5,-9.6,-15.0,25.9,90.4*,-2.8,70.2*,18.6
O=C(OCC(=O)c1ccc(Cl)cc1Cl)c1ccccn1,1.8,1.3,-12.2,-3.7,50.4*,-2.3,i,-70.8
Cc1ccc(/C(O)=C2\C(=O)C(=O)N(CC(C)O)C2c2ccccn2)cc1 (stereo not drawn),-2.4,0.4,-0.8,-1.0,3.6,-2.4,/,/
COc1ccc(-c2csc3ncnc(N4CCN(c5cccc(C)c5C)CC4)c23)cc1,0.5,0.6,-7.4,-7.4,40.0*,-8.5,-175.8,-10.6
CCN1CCN(Cc2ccc(NC(=O)Nc3cccs3)cc2)CC1,1.6,-2.5,1.4,7.0,-7.7,-1.2,/,/
O=C(/C=C/c1ccccc1)C1=C(O)C(=O)N(CCO)C1c1ccccc1[N+](=O)[O-] (stereo not drawn),0.5,-3.7,-10.4,20.2,52.0*,0.6,-426.9,-36.6
CN(C)S(=O)(=O)c1cccc(C(=O)Nc2ccccc2[N+](=O)[O-])c1,19.7,-1.4,-7.0,8.6,34.0*,0.5,8.3,-7.9
COc1ccc(NC(=O)c2nc(S(=O)(=O)Cc3cccc(C)c3)ncc2Cl)c(OC)c1,-1.3,3.3,-6.8,2.8,35.0*,-2.8,-338.4,-20.3
COc1cc(/C=C2\SC(=Nc3ccccc3)NC2=O)cc(Cl)c1O,15.6,-0.2,-1.7,0.8,9.6,4.2,/,/
Cc1ccccc1OCCCN1C(=O)C(=O)c2cccc(C)c21,-9.7,2.9,-9.6,-8.2,49.6*,2.2,i,-2.3
Cn1nc(C(=O)OCC(=O)Nc2ccccc2[N+](=O)[O-])c2ccccc2c1=O,0.7,-1.8,-0.8,4.5,3.1,0.9,/,/
Oc1ccc2ccccc2c1C1Nc2cccc3cccc(c23)N1,9.9,1.7,12.2,3.2,-65.9,0.1,/,/
O=[N+]([O-])c1ccc(O)c(C=NNc2ccc(S(=O)(=O)O)cc2)c1,-5.6,-3.8,-6.2,14.7,31.2*,-0.8,-84.9,-11.8
COc1ccccc1NCC(=O)c1ccc(C)c(C)c1,0.7,-3.5,-6.0,-16.7,30.6*,-0.1,-12.7,-7.4
C(=N\Nc1nc(Nc2ccccc2)nc(Nc2ccccc2)n1)/c1cccnc1,14.4,-3.6,2.8,8.2,-13.8,-1.4,/,/
COc1cccc(/C=C/C(=O)OCC(=O)c2ccc(S(=O)(=O)N3CCCCC3)cc2)c1OC,22.9,-5.3,-5.7,13.4,31.3*,-1.4,-32.3,17.0

# High-throughput results as filed in PubChem.
